Experimental data published in ChEMBL document CHEMBL1125042, “Hypolipidemic activity of rifamycin derivatives” (J Med Chem, 1990).
Converted amounts (≈) assume the structure as drawn.

Assays:
Rattus norvegicus [1] = experiment: Hypolipidemic activity was determined in male rats, cholesterol was determined in high-density lipoproteins at 100 mg/kg; assay type: functional, organism-based; parameters: dose 100 mg/kg
Outline: (§1)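 Groups of eight male Wistar rats (200–230 g) dosed orally in PEG 400, either daily for 7 days (killed 24 h after the last dose) or for 4 days with a second dose on day 4 (killed 16 h later). Fasted 16 h. Paired sera pooled, lipoproteins separated by ultracentrifugation (1.006 and 1.040 g/cm³), HDL taken as the infranatant. Cholesterol measured enzymatically; % vs vehicle, mean ± SEM of four pools.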

Rattus norvegicus [2] = experiment: Hypolipidemic activity was determined in male rats, cholesterol was determined in high-density lipoproteins at 30 mg/kg; assay type: functional, organism-based; parameters: dose 30 mg/kg; outline: as §1
Rattus norvegicus [3] = experiment: Hypolipidemic activity was determined in male rats, cholesterol was determined in low-density lipoproteins at 100 mg/kg; assay type: functional, organism-based; parameters: dose 100 mg/kg; outline: as §1
Rattus norvegicus [4] = species: Rattus norvegicus; details: 30 mg/kg
Rattus norvegicus [5] = experiment: Hypolipidemic activity was determined in male rats, and serum cholesterol level was determined at 100 mg/kg
Rattus norvegicus [6] = experiment: Hypolipidemic activity was determined in male rats, and low-density lipoprotein level was determined at 30 mg/kg
Rattus norvegicus [7] = experiment: Compound was tested for hypolipidemic activity in male rats, cholesterol was determined in serum at 100 mg/kg; assay type: functional
Outline: (§2)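 Male Wistar rats (200–230 g), eight per group, were dosed orally in PEG 400 at 8 a.m. for 4 days, plus a second dose at 4 p.m. on day 4. Rats were fasted 16 h and killed 16 h after the last dose. Sera from pairs of rats were pooled. LDL (up to 1.040 g/cm³) was separated by ultracentrifugation and the HDL infranatant taken. Cholesterol was measured enzymatically. Results are % versus vehicle control, mean ± SEM of four pools, Student's t test.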

Rattus norvegicus [8] = experiment: Hypolipidemic activity was determined in male rats, and high-density lipoprotein level was determined at 100 mg/kg; assay type: functional; outline: as §2
Rattus norvegicus [9] = experiment: Hypolipidemic activity was determined in male rats, and low-density lipoprotein level was determined at 100 mg/kg; assay type: functional; outline: as §2
Staphylococcus aureus = experiment: Antibacterial activity against Staphylococcus aureus 10B; assay type: functional
Outline: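 Agar dilution on DST agar with 2-fold drug dilutions. Inoculum of 10⁴ viable S. aureus 10B was taken from liquid-nitrogen stock, thawed 30 min and not subcultured. It was applied by multipoint replicator and incubated overnight at 37 °C. MIC is the lowest concentration inhibiting growth relative to control cultures.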

Rattus norvegicus [10] = experiment: Compound was tested for hypolipidemic activity in male rats, cholesterol level was determined in serum at 30 mg/kg; assay type: functional, organism-based; parameters: dose 30 mg/kg; outline: as §2
Rattus norvegicus [11] = species: Rattus norvegicus; experiment: Hypolipidemic activity was determined in male rats, and high-density lipoprotein level was determined; assay type: functional; outline: as §2
Rattus norvegicus [12] = species: Rattus norvegicus; experiment: Hypolipidemic activity was determined in male rats, and low-density lipoprotein level was determined; assay type: functional; outline: as §2
Rattus norvegicus [13] = species: Rattus norvegicus; experiment: Compound was tested for hypolipidemic activity in male rats, cholesterol was determined in serum.; assay type: functional; outline: as §2

Structure (SMILES)	Serum HDL-cholesterol (Rattus norvegicus [1]) [%]	Serum HDL-cholesterol (Rattus norvegicus [2]) [%]	Serum LDL-cholesterol (Rattus norvegicus [3]) [%]	Serum cholesterol (Rattus norvegicus [4]) [%]	Serum cholesterol (Rattus norvegicus [5]) [%]	Serum LDL-cholesterol (Rattus norvegicus [6]) [%]	Activity (Rattus norvegicus [7]) [%]	Activity (Rattus norvegicus [8]) [%]	Activity (Rattus norvegicus [9]) [%]	MIC (Staphylococcus aureus) [µg/mL]	Serum cholesterol (Rattus norvegicus [10]) [%]	Activity (Rattus norvegicus [11]) [%]	Activity (Rattus norvegicus [12]) [%]	Activity (Rattus norvegicus [13]) [%]
O=C(O)c1cccnc1	-13	-1	-52	-6	-10	-32								
CO[C@H]1/C=C/O[C@@]2(C)Oc3c(C)c(O)c4c(O)c(c(/C=N/N5CCN(C)CC5)c(O)c4c3C2=O)NC(=O)/C(C)=C\C=C\[C@H](C)[C@H](O)[C@@H](C)[C@@H](O)[C@@H](C)[C@H](OC(C)=O)[C@@H]1C [RIFAMPIN]							-30	-27	-31	0.003 (≈ 0.00365 µM)				
CCOC(=O)C(C)(C)Oc1ccc(Cl)cc1	-34	-13	14		-30	-8					-15			
COc1c(C)c2c3c4c1C(=O)C(=C(N1CCN(Cc5c(C)cc(C)cc5C)CC1)C4=O)NC(=O)/C(C)=C\C=C\C(C)C(O)C(C)C(O)C(C)C(OC(C)=O)C(C)C(OC)/C=C/OC(C)(O2)C3=O (stereo not given)										1 (≈ 1.08 µM)		-6	1	-4
